The source made the active and inactive calls. The rule behind the calls is not given here.
What was measured:
Pichinde virus [1] = experiment: Antiviral activity against Pichinde virus An 4763 infected Syrian golden hamster assessed as mean day of death at 60 mg/kg, po twice daily for 7 days administered 4 hrs before viral-challenge; assay type: functional
Punta Toro virus [2] = experiment: Antiviral activity against 500 PFU Punta Toro virus Adames infected C57BL/6 mouse assessed as animals with detectable virus level in liver at 25 mg/kg, po twice daily administered 4 hrs before viral challenge measured on day 4 of viral infection; assay type: functional
Summary of the method: (§1)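 T-705 was suspended in 0.4% carboxymethylcellulose and given by oral gavage twice daily. Mice were infected subcutaneously with PTV. Five mice per group (10 placebo) were sacrificed on day 3 or 4. Liver homogenate or serum was serially diluted onto triplicate LLC-MK2 monolayers, and CPE was read at 6–8 days. The detection limit was 2.8 log10 CCID50 per 0.1 g liver or 0.1 ml serum.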

Pichinde virus [3] = experiment: Antiviral activity against Pichinde virus An 4763 infected Syrian golden hamster assessed as animals with detectable virus level in liver at 60 mg/kg, po twice daily for 7 days administered 4 hrs before viral-challenge measured on day 7 of viral infection; assay type: functional
Punta Toro virus [4] = experiment: Antiviral activity against 500 PFU Punta Toro virus Adames infected C57BL/6 mouse assessed as survival at 100 mg/kg, po twice daily for 5 days administered 4 hrs before viral challenge; assay type: functional, organism-based; set-up: dose 100 mg/kg
Summary of the method: (§2)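 PTV was inoculated subcutaneously into mice in groups of 15 (25–30 placebo). Dosing was by oral gavage twice daily for 5–7 days, with T-705 suspended in 0.4% CMC and ribavirin in saline. Remaining animals were observed 21–28 days for survival and day of death. Test doses had first been checked for tolerance in uninfected animals.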

Punta Toro virus [5] = experiment: Antiviral activity against 500 PFU Punta Toro virus Adames infected C57BL/6 mouse assessed as animals with detectable virus level in serum at 30 mg/kg, po twice daily administered 4 hrs before viral challenge measured on day 3 of viral infection; assay type: functional; summary of the method: as §1
Punta Toro virus [6] = experiment: Antiviral activity against 500 PFU Punta Toro virus Adames infected C57BL/6 mouse assessed as mean viral titer per 0.1 mL of serum at 10 mg/kg, po twice daily administered 4 hrs before viral challenge measured on day 3 of viral infection; assay type: functional
Summary of the method: (§3)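 Mice were infected subcutaneously with PTV and dosed by oral gavage twice daily; 5 per group (10 placebo) were killed on day 3 or 4. Liver homogenate or serum was serially diluted onto triplicate LLC-MK2 monolayers, and CPE was read 6–8 days later. 50% endpoints gave log10 CCID50 per 0.1 g liver or 0.1 ml serum. Detection range was 2.8–9.5; undetectable samples were assigned <2.8.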

Pichinde virus [7] = experiment: Antiviral activity against Pichinde virus An 4763 infected Syrian golden hamster assessed as animals with detectable virus level in liver at 15 mg/kg, po twice daily for 7 days administered 4 hrs before viral-challenge measured on day 7 of viral infection; assay type: functional
Punta Toro virus [8] = experiment: Antiviral activity against Punta Toro virus Adames infected Syrian golden hamster assessed as mean serum ALT levels at 15 mg/kg, po twice daily administered 4 hrs before viral challenge measured on day 4 of viral infection; assay type: functional
Punta Toro virus [9] = experiment: Antiviral activity against 500 PFU Punta Toro virus Adames infected C57BL/6 mouse assessed as animals with detectable virus level in serum at 5 mg/kg, po twice daily administered 4 hrs before viral challenge measured on day 3 of viral infection; assay type: functional; summary of the method: as §1
Enterovirus C = experiment: Antiviral activity against Poliovirus; assay type: functional, organism-based
Punta Toro virus [10] = experiment: Antiviral activity against Punta Toro virus Adames infected Syrian golden hamster assessed as animals with detectable virus level in serum at 15 mg/kg, po twice daily administered 4 hrs before viral challenge measured on day 4 of viral infection; assay type: functional
Punta Toro virus [11] = experiment: Antiviral activity against Punta Toro virus Adames infected Syrian golden hamster assessed as mean viral titer per 0.1 g of liver at 60 mg/kg, po twice daily administered 4 hrs before viral challenge measured on day 4 of viral infection; assay type: functional
Punta Toro virus [12] = experiment: Antiviral activity against 500 PFU Punta Toro virus Adames infected C57BL/6 mouse assessed as mean viral titer per 0.1 g of liver at 100 mg/kg, po administered 4 hrs before viral challenge measured on day 4 of viral infection; assay type: functional; summary of the method: as §3
Punta Toro virus [13] = experiment: Antiviral activity against 500 PFU Punta Toro virus Adames infected C57BL/6 mouse assessed as mean day of death at 5 mg/kg, po twice daily for 5 days administered 4 hrs before viral challenge; assay type: functional
Summary of the method: (§4)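 Groups of 15 mice (25–30 placebo) were inoculated subcutaneously with PTV. Drug in 0.4% carboxymethylcellulose was given by oral gavage twice daily.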

Punta Toro virus [14] = experiment: Antiviral activity against 500 PFU Punta Toro virus Adames infected C57BL/6 mouse assessed as mean day of death at 30 mg/kg, po twice daily for 5 days administered 4 hrs before viral challenge; assay type: functional; summary of the method: as §4
Punta Toro virus [15] = experiment: Antiviral activity against 500 PFU Punta Toro virus Adames infected C57BL/6 mouse assessed as mean viral titer per 0.1 mL of serum at 200 mg/kg, po twice daily administered 4 hrs before viral challenge measured on day 4 of viral infection; assay type: functional; summary of the method: as §3
La Crosse virus = experiment: Antiviral activity against La Crosse virus assessed as reduction of 1 log10 unit viral titer yields after 3 to 5 days; assay type: functional
Pichinde virus [16] = experiment: Antiviral activity against Pichinde virus An 4763 infected Syrian golden hamster assessed as animals with detectable virus level in serum at 30 mg/kg, po twice daily for 7 days administered 4 hrs before viral-challenge measured on day 7 of viral infection; assay type: functional
Punta Toro virus [17] = experiment: Antiviral activity against 500 PFU Punta Toro virus Adames infected C57BL/6 mouse assessed as mean viral titer per 0.1 g of liver at 200 mg/kg, po twice daily administered 4 hrs before viral challenge measured on day 4 of viral infection; assay type: functional; summary of the method: as §3
Punta Toro virus [18] = experiment: Antiviral activity against 500 PFU Punta Toro virus Adames infected C57BL/6 mouse assessed as animals with detectable virus level in liver at 75 mg/kg, po twice daily administered 4 hrs before viral challenge measured on day 4 of viral infection; assay type: functional; summary of the method: as §1
Pichinde virus [19] = experiment: Antiviral activity against Pichinde virus An 4763 infected Syrian golden hamster assessed as inhibition of liver damage at 20 mg/kg, po twice daily for 7 days administered 24 hrs post viral-challenge measured on day 7 of viral infection; assay type: functional, organism-based; set-up: dose 20 mg/kg
Punta Toro virus [20] = experiment: Antiviral activity against 5000 PFU Punta Toro virus Adames infected C57BL/6 mouse assessed as survival at 10 mg/kg, po twice daily for 5 days administered 24 hrs post viral challenge; assay type: functional; summary of the method: as §2
Punta Toro virus [21] = experiment: Antiviral activity against Punta Toro virus Adames infected Syrian golden hamster assessed as mean serum ALT levels at 60 mg/kg, po twice daily administered 4 hrs before viral challenge measured on day 4 of viral infection; assay type: functional
Rift Valley fever virus = experiment: Antiviral activity against Rift Valley fever virus MP-12 assessed as reduction of 1 log10 unit viral titer yields after 3 to 5 days; assay type: functional
Junin virus = experiment: Antiviral activity against Junin virus Candid-1 assessed as reduction of 1 log10 unit viral titer yields after 7 to 8 days; assay type: functional; conditions: Mammarenavirus juninense
Pichinde virus [22] = experiment: Antiviral activity against Pichinde virus An 4763 infected Syrian golden hamster assessed as animals with detectable virus level in serum at 40 mg/kg, po twice daily for 7 days administered 4 hrs before viral-challenge measured on day 7 of viral infection; assay type: functional
Punta Toro virus [23] = experiment: Antiviral activity against 500 PFU Punta Toro virus Adames infected C57BL/6 mouse assessed as animals with detectable virus level in serum at 75 mg/kg, po twice daily administered 4 hrs before viral challenge measured on day 4 of viral infection; assay type: functional; summary of the method: as §1

NC(=O)c1nc(F)cnc1O [FAVIPIRAVIR]
Activity (Pichinde virus [1]): 22 days | Activity (Punta Toro virus [2]): 0% | Activity (Pichinde virus [3]): 0% | Activity (Punta Toro virus [4]): Active | Activity (Punta Toro virus [5]): 80% | log10CCID50 (Punta Toro virus [6]): 6.2 | Activity (Pichinde virus [7]): 100% | Activity (Punta Toro virus [8]): 204 IU/L | Activity (Punta Toro virus [9]): 100% | EC50 (Enterovirus C): 31 µM | Activity (Punta Toro virus [10]): 100% | log10CCID50 (Punta Toro virus [11]): <3.4 | log10CCID50 (Punta Toro virus [12]): <2.8 | Activity (Punta Toro virus [13]): 4.9 days | Activity (Punta Toro virus [14]): >21 days | log10CCID50 (Punta Toro virus [15]): <2.8 | EC90 (La Crosse virus): 7 µM | Activity (Pichinde virus [16]): 80% | log10CCID50 (Punta Toro virus [17]): <2.8 | Activity (Punta Toro virus [18]): 0% | Activity (Pichinde virus [19]): Active | survival at 10 mg/kg (Punta Toro virus [20]): 40% | Activity (Punta Toro virus [21]): 17 IU/L | EC90 (Rift Valley fever virus): 6 µM | EC90 (Junin virus): 7 µM

NC(=O)c1ncn([C@@H]2O[C@H](CO)[C@@H](O)[C@H]2O)n1 [RIBAVIRIN]
Activity (Pichinde virus [22]): 40% | Activity (Punta Toro virus [23]): 20%
